In assay [1] the test system is E. faecalis KA247. The assay is described as follows: Agar well-diffusion, inhibition zone. Type of assay: cell-based, Enterococcus faecalis. Particulars: Enterococcus faecalis, KA247, read-out: Average diameter of inhibition zone (ZI). An outline of the steps: (§1)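 Clinical MDR isolates from complicated UTI patients. Suspensions were made in Tryptic Soya and Sabouraud broths from subcultures on Tryptic Soya and Sabouraud agar plates. Agar well diffusion followed CLSI guidelines, with test compounds applied at 10 μM in DMSO. Fosfomycin and fluconazole were positive controls and DMSO the negative control. Zone diameters were read in mm, in triplicate.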
For orientation: A growth-free zone around the sample is the usual read-out of agar diffusion tests.

Assay [2] relates to S. aureus KA112. The assay is described as follows: Agar well-diffusion, inhibition zone. In kind it is cell-based, Staphylococcus aureus. Particulars: Staphylococcus aureus, KA112, read-out: Average diameter of inhibition zone (ZI). An outline of the steps:
as §1

In assay [3] the test system is E. coli KA780. Description: Agar well-diffusion, inhibition zone. Type of assay: cell-based, Escherichia coli. The note with it: Escherichia coli, KA780, read-out: Average diameter of inhibition zone (ZI). An outline of the steps:
as §1

The test system of assay [4] is P. mirabilis KA320. The assay is described as follows: Agar well-diffusion, inhibition zone. In kind it is cell-based, Proteus mirabilis. The note with it: Proteus mirabilis, KA320, read-out: Average diameter of inhibition zone (ZI). An outline of the steps: as §1
Assay [5] deals with C. albicans KA205. Description: Agar well-diffusion, inhibition zone. Type of assay: cell-based, Candida albicans. The note with it: Candida albicans, KA205, read-out: Average diameter of inhibition zone (ZI). An outline of the steps: as §1
Assay [6] has as its system C. tropicalis KA205. Description: Agar well-diffusion, inhibition zone. Type of assay: cell-based, Candida tropicalis. The note with it: Candida tropicalis, KA205, read-out: Average diameter of inhibition zone (ZI). An outline of the steps:
as §1

The subject of assay [7] is E. faecalis KA247. The assay is described as follows: Broth microdilution MIC and MBC. Type of assay: cell-based. Particulars: Enterococcus faecalis, KA247, 24 h. Background: In broth dilution the organism is exposed to a series of concentrations in liquid medium.
Assay [8] has as its system S. aureus KA112. Description: Broth microdilution MIC and MBC. In kind it is cell-based. Particulars: Staphylococcus aureus; for MIC: KA112, 24 h; for MBC: KA112, read-out: MBC/MIC.
In assay [9] the test system is E. coli KA780. The assay is described as follows: Broth microdilution MIC and MBC. In kind it is cell-based. The note with it: Escherichia coli; for MIC: KA780, 24 h; for MBC: KA780, read-out: MBC/MIC.
For assay [10], the system named is P. mirabilis KA320. The assay is described as follows: Broth microdilution MIC and MBC. In kind it is cell-based. Particulars: Proteus mirabilis; for MIC: KA320, 24 h; for MBC: KA320, read-out: MBC/MIC.
In assay [11] the test system is C. albicans KA205. Description: Broth microdilution MIC and MFC. Type of assay: cell-based. The note with it: Candida albicans; for MIC: KA205, 24 h; for MFC: KA205, read-out: MFC/MIC.
Assay [12] concerns C. tropicalis KA205. The assay is described as follows: Broth microdilution MIC and MFC. Type of assay: cell-based. The note with it: Candida tropicalis; for MIC: KA205, 24 h; for MFC: KA205, read-out: MFC/MIC.
A further assay concerns fungal isolates. The assay is described as follows: Broth microdilution MIC/MFC, fungal panel. Type of assay: cell-based.

≈ marks a conversion by molar mass, not a printed value.

`Nc1nc2c(-c3ccc([N+](=O)[O-])cc3)nn(-c3ccccc3)c2s1` [Compound 2, 3-(4-nitrophenyl)-1-phenyl-1H-pyrazolo[4,3-d]thiazol-5-amine]: the zone of inhibition at 10 µM in the assay with E. faecalis KA247 [1] was found to be 17 mm; with S. aureus KA112 [2], 17 ± 0.39 mm; with E. coli KA780 [3], 17 ± 0.62 mm; in the assay on P. mirabilis KA320 [4], 16 ± 0.79 mm; in the assay on C. albicans KA205 [5], 17 ± 0.16 mm; with C. tropicalis KA205 [6], 16 ± 0.63 mm. In addition, the MIC against E. faecalis KA247 [7] turned out to be 8 µg/mL (≈ 23.7 µM); in the assay on S. aureus KA112 [8], 8 µg/mL (≈ 23.7 µM); in the assay on E. coli KA780 [9], 4 µg/mL (≈ 11.9 µM); against P. mirabilis KA320 [10], 8 µg/mL (≈ 23.7 µM); against C. albicans KA205 [11], 1 µg/mL (≈ 2.96 µM); against C. tropicalis KA205 [12], 1 µg/mL (≈ 2.96 µM). Also, the MBC was 0.5 µg/mL (≈ 1.48 µM) with S. aureus KA112 [8], 0.5 µg/mL (≈ 1.48 µM) with E. coli KA780 [9] and 1 µg/mL (≈ 2.96 µM) in the assay on P. mirabilis KA320 [10]. The MFC was 0.5 µg/mL (≈ 1.48 µM) in the assay with C. albicans KA205 [11] and 2 µg/mL (≈ 5.93 µM) in the assay with C. tropicalis KA205 [12].

On to `CCOP(=O)(OCC)C(Nc1nc2c(-c3ccc([N+](=O)[O-])cc3)nn(-c3ccccc3)c2s1)c1ccc(Cl)cc1` (stereo not shown) [Compound 3, Diethyl((4-chlorophenyl)((3-(4-nitrophenyl)-1-phenyl-1H-pyrazolo[4,3-d]thiazol-5-yl)amino)methyl)phosphonate], for which the zone of inhibition at 10 µM with E. faecalis KA247 [1] was 18 ± 0.05 mm; with S. aureus KA112 [2] it was 18 ± 0.31 mm; in the assay with E. coli KA780 [3], 19 ± 0.14 mm; in the assay on P. mirabilis KA320 [4], 17 ± 0.71 mm; in the assay with C. albicans KA205 [5], 17 ± 0.88 mm; in the assay on C. tropicalis KA205 [6] it was 17 ± 0.48 mm. Moreover, the MIC in the assay on E. faecalis KA247 [7] was 2 µg/mL (≈ 3.34 µM); in the assay on S. aureus KA112 [8], 1 µg/mL (≈ 1.67 µM); against E. coli KA780 [9], 1 µg/mL (≈ 1.67 µM); in the assay on P. mirabilis KA320 [10], 2 µg/mL (≈ 3.34 µM); against C. albicans KA205 [11], 1 µg/mL (≈ 1.67 µM); in the assay with C. tropicalis KA205 [12], 1 µg/mL (≈ 1.67 µM). Also, the MBC in the assay on S. aureus KA112 [8] was 2 µg/mL (≈ 3.34 µM); in the assay with E. coli KA780 [9], 1 µg/mL (≈ 1.67 µM); in the assay with P. mirabilis KA320 [10] it was 1 µg/mL (≈ 1.67 µM). In addition, the MFC with C. albicans KA205 [11] was 1 µg/mL (≈ 1.67 µM); in the assay with C. tropicalis KA205 [12], 0.5 µg/mL (≈ 0.836 µM); with fungal isolates, 0.5 to 1 µg/mL (≈ 0.836 to 1.67 µM).

Take `CCOP(=O)(OCC)C(Nc1nc2c(-c3ccc([N+](=O)[O-])cc3)nn(-c3ccccc3)c2s1)c1ccc(N(C)C)cc1` (stereo not shown) [Compound 4, Diethyl((4-(dimethylamino)phenyl)((3-(4-nitrophenyl)-1-phenyl-1H-pyrazolo[4,3-d]thiazol-5-yl)amino)methyl)phosphonate]: the zone of inhibition at 10 µM in the assay with E. faecalis KA247 [1] was found to be 16 ± 0.8 mm; in the assay with S. aureus KA112 [2], 17 mm; in the assay on E. coli KA780 [3] it was 17 ± 0.54 mm; in the assay with P. mirabilis KA320 [4], 16 ± 0.34 mm; in the assay on C. albicans KA205 [5], 16 ± 0.67 mm; in the assay with C. tropicalis KA205 [6], 16 ± 0.54 mm. Also, the MIC was determined as 16 µg/mL (≈ 26.4 µM) against E. faecalis KA247 [7]; 8 µg/mL (≈ 13.2 µM) with S. aureus KA112 [8]; 8 µg/mL (≈ 13.2 µM) against E. coli KA780 [9]; 16 µg/mL (≈ 26.4 µM) with P. mirabilis KA320 [10]; 2 µg/mL (≈ 3.3 µM) in the assay with C. albicans KA205 [11]; 2 µg/mL (≈ 3.3 µM) in the assay with C. tropicalis KA205 [12]. Also, the MBC with S. aureus KA112 [8] was determined as 2 µg/mL (≈ 3.3 µM); in the assay on E. coli KA780 [9] it was 1 µg/mL (≈ 1.65 µM); in the assay with P. mirabilis KA320 [10], 1 µg/mL (≈ 1.65 µM). For the same compound, the MFC is 0.5 µg/mL (≈ 0.824 µM) with C. albicans KA205 [11], 1 µg/mL (≈ 1.65 µM) with C. tropicalis KA205 [12] and 1 to 2 µg/mL (≈ 1.65 to 3.3 µM) in the assay on fungal isolates.

Take `O=[N+]([O-])c1ccc(-c2nn(-c3ccccc3)c3sc(NC(c4cccs4)P(=O)(Oc4ccccc4)Oc4ccccc4)nc23)cc1` (stereo not shown) [Compound 6a, Diphenyl(((3-(4-nitrophenyl)-1-phenyl-1H-pyrazolo[4,3-d]thiazol-5-yl)amino)(thiophen-2-yl)methyl)phosphonate]: the zone of inhibition at 10 µM came out at 18 ± 0.74 mm in the assay with E. faecalis KA247 [1]; 19 mm in the assay on S. aureus KA112 [2]; 19 ± 0.66 mm in the assay on E. coli KA780 [3]; 18 ± 0.5 mm in the assay on P. mirabilis KA320 [4]; 20 ± 0.89 mm in the assay on C. albicans KA205 [5]; 20 ± 0.2 mm with C. tropicalis KA205 [6]. Besides, the minimum inhibitory concentration (MIC) against E. faecalis KA247 [7] is 2 µg/mL (≈ 3 µM); in the assay with S. aureus KA112 [8] it was 1 µg/mL (≈ 1.5 µM); against E. coli KA780 [9] it was 1 µg/mL (≈ 1.5 µM); in the assay with P. mirabilis KA320 [10] it was 2 µg/mL (≈ 3 µM); in the assay on C. albicans KA205 [11], 0.5 µg/mL (≈ 0.751 µM); in the assay on C. tropicalis KA205 [12] it was 0.5 µg/mL (≈ 0.751 µM). Further, the figures for the MBC with S. aureus KA112 [8], in the assay with E. coli KA780 [9] and with P. mirabilis KA320 [10] were 1 µg/mL (≈ 1.5 µM), 0.5 µg/mL (≈ 0.751 µM) and 1 µg/mL (≈ 1.5 µM), respectively. For the same compound, the MFC in the assay with C. albicans KA205 [11] came to 0.5 µg/mL (≈ 0.751 µM); in the assay on C. tropicalis KA205 [12] it was 1 µg/mL (≈ 1.5 µM).

One may read the zone of inhibition as the extent of the growth-free halo in a diffusion test. For orientation: MIC means the least concentration at which growth counts as inhibited. The low end stands for inhibition by little substance, the high end for a need for much substance.

The values above are taken from paper PMC10685179 (RSC Advances, 2023).
